Laboratory results reported in ChEMBL document CHEMBL1137434, “2-O-carboxymethylpyrogallol derivatives as PTP1B inhibitors with antihyperglycemic activity” (Bioorg Med Chem Lett, 2007).
Activity calls are given as the source filed them. No cut-off for these calls is given here.

Key:
[1] = biological target: T1, Tyrosine-protein phosphatase non-receptor type 1 (Homo sapiens, UniProt P18031); experiment: Inhibition of PTP1B after 10 mins
T1 sequence (P18031 whole entry): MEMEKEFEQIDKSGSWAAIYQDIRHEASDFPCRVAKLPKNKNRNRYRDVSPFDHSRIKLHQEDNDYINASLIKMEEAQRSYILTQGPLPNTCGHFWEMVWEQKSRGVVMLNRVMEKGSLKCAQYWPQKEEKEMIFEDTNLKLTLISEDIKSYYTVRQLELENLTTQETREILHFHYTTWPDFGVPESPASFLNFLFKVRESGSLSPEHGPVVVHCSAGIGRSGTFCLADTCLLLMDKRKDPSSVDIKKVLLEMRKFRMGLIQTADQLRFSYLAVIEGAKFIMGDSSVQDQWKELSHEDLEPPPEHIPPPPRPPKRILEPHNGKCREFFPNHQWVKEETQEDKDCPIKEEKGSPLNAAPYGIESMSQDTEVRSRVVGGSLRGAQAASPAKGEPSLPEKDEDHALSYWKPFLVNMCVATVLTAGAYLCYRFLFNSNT

[2] = biological target: T2, Tyrosine-protein phosphatase non-receptor type 2 (Homo sapiens, UniProt P17706); experiment: Inhibition of TC-PTP after 10 mins
T2 sequence (P17706 whole entry): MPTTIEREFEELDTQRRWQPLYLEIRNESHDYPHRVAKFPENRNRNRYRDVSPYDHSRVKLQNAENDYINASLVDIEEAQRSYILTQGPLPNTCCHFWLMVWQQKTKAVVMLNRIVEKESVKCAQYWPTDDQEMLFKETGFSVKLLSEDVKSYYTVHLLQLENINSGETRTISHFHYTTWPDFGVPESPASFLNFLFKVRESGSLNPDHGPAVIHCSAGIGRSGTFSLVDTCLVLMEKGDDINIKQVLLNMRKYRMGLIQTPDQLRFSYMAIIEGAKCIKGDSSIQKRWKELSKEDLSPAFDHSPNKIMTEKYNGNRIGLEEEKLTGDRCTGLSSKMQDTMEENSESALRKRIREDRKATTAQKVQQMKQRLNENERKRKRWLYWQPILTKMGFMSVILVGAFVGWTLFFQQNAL
In short: (§1)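 Enzymes were preincubated 10 min with inhibitor in DMSO, then pNPP was added to start the reaction. Final mix: 2 mM pNPP, 50 mM Hepes, 5 mM EDTA, pH 7, plus 10% enzyme dilution buffer (Hepes, EDTA, 1 mM DTT, BSA). Enzyme levels were native PTP1B 40 nM, SHP-1cat 5 µg/mL, LAR-D1 and TC-PTP 33 U/mL, YOP 50 U/mL and YPTP-1 15 nM. IC50 came from an inhibitor concentration range, as means ± SD of 2–3 experiments.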

[3] = biological target: Tyrosine-protein phosphatase non-receptor type 6 (Homo sapiens, UniProt P29350); experiment: Inhibition of SHP-1 catalytic domain after 10 mins; in short: as §1
[4] = Inhibition of LAR-D1 after 10 mins; parameters: species or system Homo sapiens; in short: as §1
[5] = Inhibition of YOP after 10 mins; in short: as §1
[6] = biological target: T3, Tyrosine-protein phosphatase 1 (Saccharomyces cerevisiae S288c, UniProt P25044); experiment: Inhibition of yeast PTP1 after 10 mins; in short: as §1
T3 sequence (P25044 whole entry): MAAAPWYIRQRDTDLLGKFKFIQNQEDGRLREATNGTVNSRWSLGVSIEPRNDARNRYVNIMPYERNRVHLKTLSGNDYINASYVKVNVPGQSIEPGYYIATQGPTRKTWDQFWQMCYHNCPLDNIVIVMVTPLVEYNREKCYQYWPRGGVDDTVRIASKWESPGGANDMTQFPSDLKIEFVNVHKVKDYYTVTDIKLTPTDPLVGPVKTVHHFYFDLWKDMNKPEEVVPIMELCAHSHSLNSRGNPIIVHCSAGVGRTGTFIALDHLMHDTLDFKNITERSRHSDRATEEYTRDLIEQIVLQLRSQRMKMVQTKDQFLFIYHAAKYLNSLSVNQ

[7] = species on record: Homo sapiens; experiment: Selectivity for PTP1B over TC-PTP
[8] = species on record: Mus musculus; experiment: Antihyperglycemic activity in high fat diet induced C57BL/6JCr Slc mouse assessed as reduction in blood glucose level relative to control; format: functional, organism-based
In short: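 Male C57BL/6J Cr Slc mice, 5 wk old and acclimatized 1 wk, were fed high-fat diet for 8 wk. They were then split into two groups of 7 and fed HFD or HFD plus drug for 4 wk; a lean LFD group served as control. After a 6 h fast, mice received glucose 1 g/kg ip. Tail-blood glucose was read at baseline and at 20, 40, 60, 90 and 120 min.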

Sequence of Tyrosine-protein phosphatase non-receptor type 6 (P29350 whole entry, the tested form may be a part): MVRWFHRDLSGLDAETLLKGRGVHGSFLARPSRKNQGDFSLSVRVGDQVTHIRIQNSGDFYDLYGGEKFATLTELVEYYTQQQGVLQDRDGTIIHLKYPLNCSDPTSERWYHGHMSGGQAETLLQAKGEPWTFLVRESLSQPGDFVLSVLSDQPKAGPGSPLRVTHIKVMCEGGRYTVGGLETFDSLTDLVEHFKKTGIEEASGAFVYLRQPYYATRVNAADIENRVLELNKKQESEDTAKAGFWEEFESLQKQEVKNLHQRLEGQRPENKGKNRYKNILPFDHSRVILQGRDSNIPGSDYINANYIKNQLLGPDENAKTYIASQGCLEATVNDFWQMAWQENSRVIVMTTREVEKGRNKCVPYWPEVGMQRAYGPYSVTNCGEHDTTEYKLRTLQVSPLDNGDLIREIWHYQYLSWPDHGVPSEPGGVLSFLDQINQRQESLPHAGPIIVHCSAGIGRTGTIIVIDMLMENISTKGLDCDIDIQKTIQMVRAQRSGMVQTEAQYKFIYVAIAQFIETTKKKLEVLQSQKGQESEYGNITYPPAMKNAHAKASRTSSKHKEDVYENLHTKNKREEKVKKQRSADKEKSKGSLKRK

Compound	IC50 [1]	IC50 [2]	IC50 [3]	IC50 [4]	IC50 [5]	IC50 [6]	Selectivity ratio [7]	Ki [1]	Ki [2]	Activity [8]
O=C(O)COc1c(O)cccc1OCc1ccccc1	> 1000 µM	–	–	–	–	–	–	–	–	–
O=C(O)COc1c(O)cc(-c2ccc(C(F)(F)F)cc2)cc1OCc1ccc(C(F)(F)F)cc1	5.4 µM	44 µM	12 µM	> 200 µM	13 µM	23 µM	5	–	–	–
O=C(O)COc1c(O)cc(-c2ccccc2)cc1OCc1ccc(C(F)(F)F)cc1	17 µM	–	–	–	–	–	–	–	–	–
O=C(O)COc1c(O)cc(-c2cccc(C(F)(F)F)c2)cc1OCc1ccc(C(F)(F)F)cc1	5 µM	65 µM	13 µM	> 200 µM	21 µM	17 µM	5	–	–	–
O=C(O)COc1c(O)cc(-c2cc(C(F)(F)F)cc(C(F)(F)F)c2)cc1OCc1ccc(C(F)(F)F)cc1	2 µM	22 µM	4 µM	116 µM	6 µM	9 µM	7	1.1 µM	8.2 µM	Active
O=C(O)COc1c(O)cc(Br)cc1OCc1ccc(C(F)(F)F)cc1	73 µM	–	–	–	–	–	–	–	–	–
O=C(O)COc1c(O)cc(-c2ccccc2)cc1OCc1ccccc1	93 µM	–	–	–	–	–	–	–	–	–
O=C(O)COc1c(O)cccc1OCc1ccc(C(F)(F)F)cc1	> 1000 µM	–	–	–	–	–	–	–	–	–
O=C(O)COc1c(O)cc(-c2ccccc2)cc1O	> 1000 µM	–	–	–	–	–	–	–	–	–
O=C(O)COc1c(O)cc(-c2cc(C(F)(F)F)cc(C(F)(F)F)c2)cc1OCc1ccccc1	5.7 µM	37 µM	9 µM	> 200 µM	15 µM	20 µM	5	–	–	–
O=C(O)COc1c(O)cc(-c2ccc(C(F)(F)F)cc2)cc1OCc1ccccc1	13 µM	96 µM	25 µM	> 200 µM	34 µM	17 µM	5	–	–	–
O=C(O)COc1c(O)cc(Br)cc1OCc1ccccc1	300 µM	–	–	–	–	–	–	–	–	–
COc1cc(COc2cc(-c3ccccc3)cc(O)c2OCC(=O)O)cc(OC)c1	40 µM	–	–	–	–	–	–	–	–	–
O=C(O)COc1c(O)cc(-c2cccc(C(F)(F)F)c2)cc1OCc1ccccc1	2.2 µM	120 µM	38 µM	> 200 µM	33 µM	52 µM	5	–	–	–
